This is an account of results in article PMC6626068 (Journal of Advanced Research, 2019).

Broadly, the IC50 is the midpoint of a concentration-inhibition curve.

Format in all cases: cell-based
One experiment deals with HeLa. The experiment in a line: MTT cytotoxicity assay, HeLa cells. To be noted: 72 h; for IC50: read-out: IC50 (μM) HeLa. The gist of the method: (§1)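 Cells were grown in DMEM with 10% FBS and 1% penicillin/streptomycin at 37 °C under 5% CO₂, then seeded at 1 × 10⁴ cells/well. After 24 h they received the test compound at 0, 2.5, 5, 10, 20 and 40 μM for 72 h, with doxorubicin as positive control. MTT (5 mg/mL stock) was added for 4 h, formazan dissolved in DMSO for 10 min, A570 read, and IC50 calculated.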
On the technique in general: Tetrazolium assays rely on reduction of a dye to a coloured formazan, in cell work by metabolically active cells.

The test system of the next experiment is HepG2. As to the kind of experiment: MTT cytotoxicity assay, HepG2 cells. As to conditions: read-out: IC50 (μM) HepG2. In a few lines: as §1
For the next experiment, the system named is MCF-7. The experiment in a line: MTT cytotoxicity assay, MCF-7 cells. To be noted: for IC50: read-out: IC50 (μM) MCF-7. In a few lines:
as §1

In the next experiment the test system is HCT-116. As to the kind of experiment: MTT cytotoxicity assay, HCT-116 cells. As to conditions: read-out: IC50 (μM) HCT-116. The gist of the method:
as §1

In the next experiment the test system is MDA-MB-231. The experiment in a line: MTT cytotoxicity assay, MDA-MB-231 cells. As to conditions: read-out: IC50 (μM) MDA-MB-231. In a few lines: as §1
The subject of another experiment is HUVEC. As to the kind of experiment: MTT cytotoxicity assay, normal cell line HUVEC. As to conditions: 72 h, read-out: IC50 (μM) HUVEC.
The next experiment deals with GFP-LC3-HeLa cells. As to the kind of experiment: Autophagy detection using GFP-LC3 expression in HeLa cells. As to conditions: 25 μM, 24 h, observation control. The gist of the method: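 HeLa cells stably expressing GFP-LC3, grown in 24-well plates, were exposed to the test compound for 24 h, either at 10 μM for screening or at 2.5, 5, 10 and 20 μM. Chloroquine phosphate at 25 μM served as the observation control. GFP-LC3 puncta were imaged by fluorescence microscopy, and dots per cell were counted.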

A further experiment concerns HeLa cells. As to the kind of experiment: Annexin V/PI double staining flow cytometry, HeLa. As to conditions: 1 μM, 48 h (positive control).
The next experiment deals with MCF-7 cells. The experiment in a line: Annexin V/PI double staining flow cytometry, MCF-7. To be noted: MCF-7, 1 μM, 48 h (positive control). A general note: Flow cytometry measures light scatter and fluorescence of single cells or particles in a stream.

Where two headings read alike, the source gives them in different places. Bounds are passed on as bounds.

In the case of `COc1cccc2c1C(=O)c1c(O)c3c(c(O)c1C2=O)C[C@@](O)(C(=O)CO)C[C@@H]3O[C@H]1C[C@H](N)[C@H](O)[C@H](C)O1` [Doxorubicin, reference compound], the IC50 in the experiment on HeLa (Homo sapiens) is 0.03 ± 0.001 µM; in the experiment on HepG2 (Homo sapiens, HepG2, 72 h), 0.02 ± 0.002 µM; with MCF-7 (Homo sapiens, MCF7, 72 h) it was 0.02 ± 0.003 µM; in the experiment on HCT-116 (Homo sapiens, HCT-116, 72 h) it was 0.03 ± 0.003 µM; in the experiment on MDA-MB-231 (Homo sapiens, MDA-MB-231, 72 h), 0.03 ± 0.002 µM; in the experiment on HUVEC (Homo sapiens, HUVEC) it was 0.04 ± 0.005 µM.

On to `CCN(CC)CCCC(C)Nc1ccnc2cc(Cl)ccc12` (centres unmarked) [chloroquine phosphate], for which the “GFP-LC3 dots (autophagosomes)” value in the experiment on GFP-LC3-HeLa cells is recorded as “obvious increase in the GFP-LC3 dots”.

Regarding “3,9-dihydroxypterocarp-6a-en [Compound 17]”, the half-inhibitory concentration (IC50) in the experiment on HeLa (MTT, means ± SEM (n = 3)) is 36.1 ± 7.34 µM; in the experiment on HepG2 (MTT, 72 h, means ± SEM (n = 3)) it was 34.2 ± 1.87 µM; in the experiment on MCF-7 (MTT, 72 h, means ± SEM (n = 3)) it was 30.3 ± 1.32 µM; in the experiment on HCT-116 (MTT, 72 h, means ± SEM (n = 3)), 39.7 ± 2.06 µM; with MDA-MB-231 (MTT, 72 h, means ± SEM (n = 3)), 36.8 ± 5.61 µM; in the experiment with HUVEC (normal cell line, MTT, compounds at 50 μM, means ± SEM (n = 3)), more than 50 µM.

Consider `COc1cc(-c2coc3c(CC=C(C)C)c(OC)c(OC)c(O)c3c2=O)c(OC)cc1O` [Compound 5, 8-(γ, γ-dimethylallyl)-5,4′-dihydroxy-6,7,2′,5′-tetramethoxyisoflavone], for which the IC50 with HeLa (Homo sapiens) is 35.7 ± 3.91 µM; in the experiment with HepG2 (Homo sapiens, HepG2, 72 h) it was 31.6 ± 2.06 µM; in the experiment with MCF-7 (Homo sapiens, MCF7, 72 h) it was 35.1 ± 1.44 µM; in the experiment with HCT-116 (Homo sapiens, HCT-116, 72 h) it was 25.9 ± 0.85 µM; in the experiment with MDA-MB-231 (Homo sapiens, MDA-MB-231, 72 h), 27.6 ± 4.54 µM; in the experiment with HUVEC (Homo sapiens, HUVEC), more than 50 µM.

Take `COc1cc(OC)c(-c2coc3c(CC=C(C)C)c(OC)c(OC)cc3c2=O)cc1OC` [Compound 4, 8-(γ, γ-dimethylallyl)-6,7,2′,4′,5′-pentamethoxyisoflavone]: the “growth inhibition of HeLa cells (primary screening)” value in the experiment with HeLa (50 μM, MTT) is recorded as “most active”. The IC50 with HeLa (Homo sapiens) is 7.86 ± 1.21 µM; in the experiment with HepG2 (Homo sapiens, HepG2, 72 h) it was 8.74 ± 0.83 µM; in the experiment with MCF-7 (Homo sapiens, MCF7, 72 h) it was 18.5 ± 0.51 µM; with HCT-116 (Homo sapiens, HCT-116, 72 h) it was 8.61 ± 0.72 µM; in the experiment on MDA-MB-231 (Homo sapiens, MDA-MB-231, 72 h) it was 15.8 ± 2.15 µM; in the experiment with HUVEC (Homo sapiens, HUVEC), more than 50 µM. Besides, the “growth inhibition of MCF-7 cells (primary screening)” value with MCF-7 (50 μM, 72 h, MTT) is “most active”.

For `COc1cc2c(c(OC)c1OC)-c1ccc(OC)c(=O)cc1[C@@H](NC(C)=O)CC2` [Colchicine, colchicine], the “apoptosis rate (early + late apoptotic cells)” value with HeLa cells was 45.62%; with MCF-7 cells, 38.01%.
